Legend:
[1] = Cytotoxicity against human NCI-H292 cells assessed as decrease in cell viability after 72 hrs by MTT assay; type: functional, cell-based; conditions: NCI-H292, 72 h
In short: (§1)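 Human NSCLC lines (ATCC) seeded at 2 × 10^3 cells/well, adhered overnight, then exposed 72 h to at least five concentrations of analogue in RPMI with ≤0.2% DMSO. MTT 0.5 mg/mL added for 4 h, formazan dissolved in DMSO, absorbance read at 570 nm. Viability relative to untreated cells. IC50 per experiment averaged over three independent triplicate runs on different days (mean ± SD). Cisplatin positive control.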

[2] = Cytotoxicity against human NCI-H460 cells assessed as decrease in cell viability after 72 hrs by MTT assay; type: functional, cell-based; conditions: NCI-H460, 72 h; in short: as §1

| SMILES | IC50 [1] | IC50 [2] |
| --- | --- | --- |
| COC1=C(C)C(=O)C2=C(C1=O)[C@H]1[C@@H]3CC4=C(C(=O)C(OC)=C(C)C4=O)[C@H](COC(=O)/C=C/c4ccc([N+](=O)[O-])cc4)N3[C@@H](C#N)[C@H](C2)N1C | 22 nM | 14 nM |
| COC1=C(C)C(=O)C2=C(C1=O)[C@H]1[C@@H]3CC4=C(C(=O)C(OC)=C(C)C4=O)[C@H](COC(=O)c4cccc(C(F)(F)F)c4)N3[C@@H](C#N)[C@H](C2)N1C | 49 nM | 30 nM |
| COC1=C(C)C(=O)C2=C(C1=O)[C@H]1[C@@H]3CC4=C(C(=O)C(OC)=C(C)C4=O)[C@H](COC(=O)/C=C/c4ccncc4)N3[C@@H](C#N)[C@H](C2)N1C | 20 nM | 20 nM |
| COC1=C(C)C(=O)C2=C(C1=O)[C@H]1[C@@H]3CC4=C(C(=O)C(OC)=C(C)C4=O)[C@H](COC(=O)/C=C/c4ccccc4Cl)N3[C@@H](C#N)[C@H](C2)N1C | 25 nM | 9 nM |
| COC1=C(C)C(=O)C2=C(C1=O)[C@H]1[C@@H]3CC4=C(C(=O)C(OC)=C(C)C4=O)[C@H](COC(=O)/C=C/c4c(F)c(F)c(F)c(F)c4F)N3[C@@H](C#N)[C@H](C2)N1C | 21 nM | 69 nM |
| COC1=C(C)C(=O)C2=C(C1=O)[C@H]1[C@@H]3CC4=C(C(=O)C(OC)=C(C)C4=O)[C@H](COC(=O)c4ccc(F)cc4)N3[C@@H](C#N)[C@H](C2)N1C | 56 nM | 22 nM |
| COC1=C(C)C(=O)C2=C(C1=O)[C@H]1[C@@H]3CC4=C(C(=O)C(OC)=C(C)C4=O)[C@H](COC(=O)c4ccccc4C(F)(F)F)N3[C@@H](C#N)[C@H](C2)N1C | 51 nM | 22 nM |
| COC1=C(C)C(=O)C2=C(C1=O)[C@H]1[C@@H]3CC4=C(C(=O)C(OC)=C(C)C4=O)[C@H](COC(=O)/C=C/c4ccc(F)cc4)N3[C@@H](C#N)[C@H](C2)N1C | 44 nM | 12 nM |
| COC1=C(C)C(=O)C2=C(C1=O)[C@H]1[C@@H]3CC4=C(C(=O)C(OC)=C(C)C4=O)[C@H](COC(=O)c4cccnc4)N3[C@@H](C#N)[C@H](C2)N1C | 6.4 nM | 6 nM |
| COC1=C(C)C(=O)C2=C(C1=O)[C@H]1[C@@H]3CC4=C(C(=O)C(OC)=C(C)C4=O)[C@H](COC(=O)/C=C/c4cccc(F)c4)N3[C@@H](C#N)[C@H](C2)N1C | 11 nM | 9.8 nM |
| COC1=C(C)C(=O)C2=C(C1=O)[C@H]1[C@@H]3CC4=C(C(=O)C(OC)=C(C)C4=O)[C@H](COC(=O)c4cccc(F)c4)N3[C@@H](C#N)[C@H](C2)N1C | 18 nM | 11 nM |
| COC1=C(C)C(=O)C2=C(C1=O)[C@H]1[C@@H]3CC4=C(C(=O)C(OC)=C(C)C4=O)[C@H](COC(=O)c4ccccn4)N3[C@@H](C#N)[C@H](C2)N1C | 3.7 nM | 2.2 nM |
| COC1=C(C)C(=O)C2=C(C1=O)[C@H]1[C@@H]3CC4=C(C(=O)C(OC)=C(C)C4=O)[C@H](COC(=O)/C=C/c4ccccc4)N3[C@@H](C#N)[C@H](C2)N1C | 19 nM | 18 nM |
| COC1=C(C)C(=O)C2=C(C1=O)[C@H]1[C@@H]3CC4=C(C(=O)C(OC)=C(C)C4=O)[C@H](COC(=O)CC(F)(F)F)N3[C@@H](C#N)[C@H](C2)N1C | 570 nM | 320 nM |
| COC1=C(C)C(=O)C2=C(C1=O)[C@H]1[C@@H]3CC4=C(C(=O)C(OC)=C(C)C4=O)[C@H](COC(=O)c4ccncc4)N3[C@@H](C#N)[C@H](C2)N1C | 1.1 nM | 1.6 nM |
| COC1=C(C)C(=O)C2=C(C1=O)[C@H]1[C@@H]3CC4=C(C(=O)C(OC)=C(C)C4=O)[C@H](COC(=O)c4ccc(C(F)(F)F)cc4)N3[C@@H](C#N)[C@H](C2)N1C | 60 nM | 24 nM |
| COC1=C(C)C(=O)C2=C(C1=O)[C@H]1[C@@H]3CC4=C(C(=O)C(OC)=C(C)C4=O)[C@H](COC(=O)c4ccccc4F)N3[C@@H](C#N)[C@H](C2)N1C | 30 nM | 10 nM |
| COC1=C(C)C(=O)C2=C(C1=O)[C@H]1[C@@H]3CC4=C(C(=O)C(OC)=C(C)C4=O)[C@H](CO)N3[C@@H](C#N)[C@H](C2)N1C | 220 nM | 160 nM |
| COC1=C(C)C(=O)C2=C(C1=O)[C@H]1[C@@H]3CC4=C(C(=O)C(OC)=C(C)C4=O)[C@H](COC(=O)/C=C/c4cccnc4)N3[C@@H](C#N)[C@H](C2)N1C | 4.9 nM | 2.8 nM |
| C/C=C(/C)C(=O)OC[C@H]1C2=C(C[C@H]3[C@H]4C5=C(C[C@@H]([C@H](C#N)N13)N4C)C(=O)C(C)=C(OC)C5=O)C(=O)C(C)=C(OC)C2=O [RENIERAMYCIN M] | 23 nM | 8.3 nM |

Source: ChEMBL document CHEMBL3867436, “Chemistry of Renieramycins. 15. Synthesis of 22-O-Ester Derivatives of Jorunnamycin A and Their Cytotoxicity against Non-Small-Cell Lung Cancer Cells” (J Nat Prod, 2016)
